Results taken from ChEMBL document CHEMBL3351905, “Cyclic Penta- and Hexaleucine Peptides without N-Methylation Are Orally Absorbed” (ACS Med Chem Lett, 2014).
Peptide text beside a SMILES is read from it.

Tests used:
[1] = Apparent permeability in RRCK cells at 8 uM at pH 7.4 incubated for 2 hrs by LC-MS/MS method; type: ADME, cell-based, Canis lupus familiaris, MDCKII-LE; settings: dog, MDCK
[2] = Apparent permeability in RRCK cells at 8 uM at pH 7.4 incubated for 2 hrs by LC-MS/MS method relative to CSA; type: ADME, cell-based, Canis lupus familiaris; settings: dog, mdckii-le, pH 7.4, 2 h
Summary of the method: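 RRCK monolayers (no active transporters); compound at 8 μM alongside cyclosporin A at 8 μM; medium 0.05% DMSO in HEPES buffer, pH 7.4, 37 °C; apparent permeability expressed in cm·s–1.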

[3] = Oral bioavailability in Wistar rat at 10 mg/kg measured over 8 hrs by LC-MS method; type: ADME, organism-based; settings: in vivo
[4] = Clearance in Wistar rat at 1 mg/kg, iv by LC-MS method; type: ADME, organism-based; set-up: dose 1 mg/kg, route intravenous; settings: in vivo
[5] = Permeability in human Caco2 cells at 10 uM by LC-MS method; type: ADME, cell-based; settings: caco-2, 10 µM
Summary of the method: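 Caco-2 monolayers; compound at 10 μM, cyclosporin A comparator at 30 μM; medium 0.05% DMSO in HEPES buffer, pH 7.4, 37 °C; apparent permeability in cm·s–1.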

Row | Papp at 2 h, 8 µM [1] [×10⁻⁶ cm/s] | fold change (FC) [2] | bioavailability [3] [%] | clearance [4] [mL/min/kg] | permeability [5] | SMILES
1 | > 1 | 2 | 17 | 4.7 | permeable | CC(C)C[C@@H]1NC(=O)[C@H](CC(C)C)NC(=O)[C@H](CC(C)C)NC(=O)[C@H](CC(C)C)NC(=O)[C@H](CC(C)C)NC(=O)[C@H](CC(C)C)NC1=O
2 | 1.7 | – | 4 | – | permeable | CC(C)C[C@@H]1NC(=O)[C@H](CC(C)C)NC(=O)[C@H](CC(C)C)NC(=O)[C@H](CC(C)C)NC(=O)[C@H](CC(C)C)NC1=O (cyclo(LLLLL))
3 | > 1 | 2 | 9 | 24.1 | permeable | CC(C)C[C@@H]1NC(=O)[C@H](CC(C)C)NC(=O)[C@H](CC(C)C)NC(=O)[C@@H](CC(C)C)NC(=O)[C@H](CC(C)C)NC(=O)[C@H](CC(C)C)NC1=O
